Assays:
[1] = target: T1, 5-hydroxytryptamine receptor 1A (Rattus norvegicus, UniProt P19327); assay: Displacement of [3H]-8-OH-DPAT from Sprague-Dawley rat brain cortex serotonin 5-HT1A receptor after 30 mins by liquid scintillation counting; settings: read-out: Ki
T1 sequence (P19327 whole entry): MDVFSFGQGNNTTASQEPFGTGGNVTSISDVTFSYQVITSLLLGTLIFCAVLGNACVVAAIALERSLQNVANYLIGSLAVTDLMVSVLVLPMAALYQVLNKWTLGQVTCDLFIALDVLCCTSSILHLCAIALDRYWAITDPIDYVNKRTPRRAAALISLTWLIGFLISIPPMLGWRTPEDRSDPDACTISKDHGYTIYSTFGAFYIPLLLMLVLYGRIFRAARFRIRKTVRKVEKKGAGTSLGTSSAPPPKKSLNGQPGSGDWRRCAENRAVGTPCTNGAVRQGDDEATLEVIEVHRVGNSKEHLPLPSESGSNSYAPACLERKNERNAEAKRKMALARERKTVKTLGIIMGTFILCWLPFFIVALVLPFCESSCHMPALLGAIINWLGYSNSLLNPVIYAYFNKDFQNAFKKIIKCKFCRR
Summary of the method: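 Male Sprague-Dawley rat (180-220 g) cerebral cortex homogenized in 50 mM Tris-HCl pH 7.7, spun 50,000 g. [3H]-8-OH-DPAT 0.1 nM final, 30 min at 37 °C, GF/B filtration. Test compounds in ethanol or 5% DMSO, six concentrations in triplicate. IC50 by curve fitting, Ki by Cheng-Prusoff using Scatchard-derived KD.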

[2] = target: T2, Adrenergic receptor alpha-1 (Rattus norvegicus, UniProt P15823+P23944+P43140); assay: Displacement of [3H]prazosin from rat brain cortex adrenergic alpha1 receptor after 30 mins by liquid scintillation counting
T2 sequence (P15823 whole entry): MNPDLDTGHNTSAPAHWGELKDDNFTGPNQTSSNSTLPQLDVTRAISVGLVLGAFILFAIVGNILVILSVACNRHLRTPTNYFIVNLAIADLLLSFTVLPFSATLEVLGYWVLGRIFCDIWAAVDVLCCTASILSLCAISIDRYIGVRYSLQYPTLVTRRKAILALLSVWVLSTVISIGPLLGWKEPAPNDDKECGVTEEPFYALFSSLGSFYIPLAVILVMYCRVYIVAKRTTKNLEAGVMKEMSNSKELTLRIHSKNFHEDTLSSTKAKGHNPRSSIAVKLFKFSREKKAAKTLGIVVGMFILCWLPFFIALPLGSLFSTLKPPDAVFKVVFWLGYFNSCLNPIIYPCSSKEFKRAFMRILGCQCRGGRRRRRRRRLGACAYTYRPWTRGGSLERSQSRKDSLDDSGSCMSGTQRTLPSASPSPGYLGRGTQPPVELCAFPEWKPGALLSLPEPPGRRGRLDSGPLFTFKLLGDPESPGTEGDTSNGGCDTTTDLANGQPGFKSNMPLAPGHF
T2 sequence (P23944 whole entry): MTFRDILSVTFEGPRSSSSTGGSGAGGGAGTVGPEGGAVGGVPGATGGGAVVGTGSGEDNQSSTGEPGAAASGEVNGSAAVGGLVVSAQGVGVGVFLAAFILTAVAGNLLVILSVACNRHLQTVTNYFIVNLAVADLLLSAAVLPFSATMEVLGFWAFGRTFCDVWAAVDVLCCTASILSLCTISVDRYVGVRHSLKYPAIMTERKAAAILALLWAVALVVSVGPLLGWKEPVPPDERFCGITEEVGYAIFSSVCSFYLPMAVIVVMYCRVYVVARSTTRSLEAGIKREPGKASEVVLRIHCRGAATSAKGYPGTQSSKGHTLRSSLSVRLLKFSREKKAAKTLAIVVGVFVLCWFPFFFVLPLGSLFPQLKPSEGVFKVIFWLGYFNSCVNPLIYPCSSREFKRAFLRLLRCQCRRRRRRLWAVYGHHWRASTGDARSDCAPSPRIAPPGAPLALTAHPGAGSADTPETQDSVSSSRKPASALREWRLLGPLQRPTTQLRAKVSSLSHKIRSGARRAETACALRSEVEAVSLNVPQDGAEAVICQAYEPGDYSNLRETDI
T2 sequence (P43140 whole entry): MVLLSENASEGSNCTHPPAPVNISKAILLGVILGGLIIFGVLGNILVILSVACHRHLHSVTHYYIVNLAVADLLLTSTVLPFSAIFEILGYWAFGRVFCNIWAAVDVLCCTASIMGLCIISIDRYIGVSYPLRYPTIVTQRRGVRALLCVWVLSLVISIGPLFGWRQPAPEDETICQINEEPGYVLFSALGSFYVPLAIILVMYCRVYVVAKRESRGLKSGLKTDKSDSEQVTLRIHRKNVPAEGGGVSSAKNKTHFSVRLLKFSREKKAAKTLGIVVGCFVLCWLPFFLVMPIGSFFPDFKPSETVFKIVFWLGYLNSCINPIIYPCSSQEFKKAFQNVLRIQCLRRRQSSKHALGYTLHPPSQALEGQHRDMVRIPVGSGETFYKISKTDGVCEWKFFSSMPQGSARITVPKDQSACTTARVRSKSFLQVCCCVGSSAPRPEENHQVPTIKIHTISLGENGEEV
Summary of the method: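 Brain cortex homogenized in 50 mM Tris-HCl pH 7.2, spun twice at 50,000 g, resuspended in Tris-HCl pH 7.4. 0.4 nM [3H]prazosin final, 10 mg fresh tissue, 30 min at 25 °C. Nonspecific binding with phentolamine. GF/B filtration. Ki by Cheng-Prusoff from six-point triplicate curves.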

[3] = target: T3, 5-hydroxytryptamine receptor 2C (Rattus norvegicus, UniProt P08909); assay: Displacement of [3H]mesulergine from Sprague-Dawley rat brain cortex serotonin 5-HT2C receptor after 15 mins by liquid scintillation counting in presence of 5-HT2A blocker, spiperone
T3 sequence (P08909 whole entry): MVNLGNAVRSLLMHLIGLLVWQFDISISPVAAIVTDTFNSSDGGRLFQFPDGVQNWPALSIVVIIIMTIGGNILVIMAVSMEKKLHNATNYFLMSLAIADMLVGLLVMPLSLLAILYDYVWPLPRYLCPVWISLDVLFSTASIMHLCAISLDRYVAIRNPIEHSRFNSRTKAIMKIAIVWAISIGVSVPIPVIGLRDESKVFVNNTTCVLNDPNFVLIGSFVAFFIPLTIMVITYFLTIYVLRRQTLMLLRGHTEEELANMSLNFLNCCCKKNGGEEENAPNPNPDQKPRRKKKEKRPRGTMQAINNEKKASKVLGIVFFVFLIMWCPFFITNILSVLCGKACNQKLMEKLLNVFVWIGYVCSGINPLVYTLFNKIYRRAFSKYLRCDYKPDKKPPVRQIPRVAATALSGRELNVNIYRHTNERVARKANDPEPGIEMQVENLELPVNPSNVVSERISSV
Summary of the method: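 Male Sprague-Dawley rat frontal cortex membranes (Tris-HCl/EDTA/MgCl2 pH 7.4, ascorbate, pargyline). 100 nM spiperone in all tubes to block 5-HT2A sites. Mianserin defined nonspecific binding. 15 min at 37 °C, PEI-soaked glass fibre filtration. Six compound concentrations in triplicate. Ki by Cheng-Prusoff.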

Structure (SMILES) | Ki [1] | Ki [2] | Ki ([3]; read-out: Ki) | Ki [3]
Cc1cccc(N2CCN(CCCN/C(=N\C#N)c3ccccn3)CC2)c1C | 30 nM | 729 nM | 29.7 nM | 
N#C/N=C(\NCCCN1CCN(c2ccccn2)CC1)c1ccccn1 | 30.6 nM | 130 nM | > 10000 nM | 
CCOc1ccccc1N1CCN(CCCN/C(=N\C#N)c2ccccn2)CC1 | 17.2 nM | 152 nM |  | Not Active
N#C/N=C(\NCCCN1CCN(c2ncccn2)CC1)c1ccccn1 | 3080 nM | > 10000 nM | 22.5 nM | 

These reach a lower Ki [1]. Values come first.

Ki [1] | Ki [2] | Ki ([3]; read-out: Ki) | Ki [3] | Structure (SMILES)
1.31 nM | 770 nM | 1.81 nM |  | N#C/N=C(\NCCCN1CCN(c2cccc(C(F)(F)F)c2)CC1)c1ccccn1
4.68 nM | 105 nM | 1.61 nM |  | COc1ccccc1N1CCN(CCCN/C(=N\C#N)c2ccccn2)CC1
